Screening data: PubChem BioAssay, several laboratories
ARFGAP1 inhibitor: inhibitors of rat ARFGAP1 GAP activity, primary screen, biochemical, fluorescence polarization, GDP tracer; ADP-ribosylation factor GTPase-activating protein 1 (Rattus norvegicus), Q62848; Arfgap1-stimulated ARF1 GTP hydrolysis, GDP FP detection; inhibition, % at 16.5 µM; 360,000 tested, 0.26% active;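 active means inhibition above a per-plate limit, mean inhibition of low control wells plus 3 SD, cut at about 25% in these data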;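 further: 0% = DMSO wells with enzyme and 100% = wells lacking Arfgap1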
Target sequence (Q62848 1-136 limits assumed): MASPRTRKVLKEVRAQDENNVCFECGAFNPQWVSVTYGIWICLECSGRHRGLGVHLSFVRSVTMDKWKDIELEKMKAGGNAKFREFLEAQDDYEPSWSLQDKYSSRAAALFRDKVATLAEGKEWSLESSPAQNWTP
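System: truncated rat Arfgap1 GAP domain / Benchmarks: high control wells lacking Arfgap1, low control full reaction with DMSO / Times: compound-enzyme preincubation 20 min, reaction 120 min, detection 60 min, 25 °C / Repeats: one replicate per compound / Also added: human ARF1(Δ1-17)-GTP substrate / Measured by: Tracer-displacement fluorescence polarization with EDTA stop, 620/688 nm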
Rev-erbA mod: modulators of Rev-erb alpha DNA binding, primary screen, biochemical, FITC-DNA, fluorescence polarization, uHTS; Rev-erbα–FITC-DNA binding, 90 min; 370,000 tested, 0.79% active; AID 1259318, 2017; activity, % at 10 µM;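 active means activity above about 14%, limit read from the data; passing the limit was not always enough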;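 further: 0% = DMSO wells with 35 nM protein and 100% = DMSO wells with 750 nM protein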
HGIII-sPLA2 inh: human group III sPLA2 inhibitors, primary screen, biochemical, QFRET, BODIPY PC-A2 liposome substrate | inhibition, % at 12.2 µM | QFRET BODIPY PC-A2 liposome hydrolysis, fluorescence | 370,000 tested, 0.56% active;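 active means inhibition above mean plus 3 SD of compounds lying within the high and low control bounds, cut at about 19% in these data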;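 further: 0% = median of test compound wells and 100% = no enzyme DMSO wells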
MsrA inh: bovine MsrA enzyme inhibitors, primary screen, biochemical, absorbance, HTS | Methionine sulfoxide reductase A (Bos taurus) | purified bovine MsrA, absorbance read-out | AID 651718, 2012 | inhibition, % at 15.5 µM | 360,000 tested, 0.75% active; in the data active means inhibition above about 4.5%;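 further: 0% = vehicle wells with enzyme and 100% = reference inhibitor wells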
ASAP1 GAP inh: inhibitors of human ASAP1 ArfGAP activity, primary screen, biochemical, fluorescence polarization | Arf-GAP with SH3 domain, ANK repeat and PH domain-containing protein 1 (Homo sapiens), … | ASAP1-stimulated ARF1 GTP hydrolysis, GDP FP detection | inhibition, % at 16.5 µM | 360,000 tested, 0.19% active; in the data active means inhibition above about 25%;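 further: 0% = vehicle with enzyme and substrate and 100% = no enzyme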
bovine MsrA act: bovine MsrA enzyme activators, primary screen, biochemical, absorbance, HTS; activation, % at 10.6 µM; 360,000 tested, 0.3% active; purified bovine MsrA, absorbance read-out; AID 602163, 2012; in the data active means activation above about 7.5%;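 further: 0% = vehicle and 100% = reference activator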
* hit, by the source's call; . = no result given. Rows were chosen to be rich in hits. Some 2.7% of all compounds tested hit in one or more screens of this group.

SMILES | ARFGAP1 inhibitor | Rev-erbA mod | HGIII-sPLA2 inh | MsrA inh | ASAP1 GAP inh | bovine MsrA act
O=C(NC1CCCCN(Cc2ccc(Cl)cc2)C1=O)c1cccc(F)c1 (centres undefined) | . | 3 | 16 | . | . | .
CCC(=O)NC(=S)Nc1ccc(-c2nc3ccccc3s2)cc1 | 6 | 8 | -4 | 0 | 2 | -3
COC(=O)c1cccc(-c2ccc(C(c3c(C)[nH][nH]c3=O)c3c(C)[nH][nH]c3=O)o2)c1 | 32* | 8 | -8 | 1 | 26* | -4
Oc1ccc(N=Cc2ccc(-c3cccs3)s2)cc1 | -1 | -6 | -1 | 5.2* | 5 | -9
COc1ccc(-c2ccc(/C=C(\NC(=O)c3ccccc3)C(=O)N3CCOCC3)o2)cc1 | -2 | 9 | -4 | 4.6* | 13 | -6
Oc1c(C(Nc2nc3ccccc3s2)c2ccco2)ccc2cccnc12 (centres undefined) | 15 | -1 | 34* | 0 | 5 | -8
O=C(OCc1cn(Cc2ccccc2C(F)(F)F)nn1)N1CCOCC1 | . | 6 | 1 | . | . | .
CC1(C)Cc2c(c(=S)nc(-c3ccccc3)n2CCN2CCOCC2)CO1 | -1 | 6 | 4 | 4.6* | 8 | -4
O=C(NCCc1ccccn1)c1ccc2c(c1)ncn2C1CCCCC1 | . | 6 | 0 | . | . | .
COc1cc(/C=C/c2[nH]c(=O)[nH]c(=O)c2[N+](=O)[O-])ccc1OCCC(C)C | -3 | 1 | 1 | 2 | 9 | -4
Cc1ccsc1/C=N/NC(=O)c1c[nH]c2ccccc12 | 7 | 5 | -2 | 5.1* | 16 | -4
CN1C(=O)/C(=C/c2ccccc2OCc2ccc(C(=O)O)cc2)NC1=S | -3 | -1 | 7 | 2 | 0 | -10
Cc1ccc(C)c(/C(O)=C2\C(=O)C(=O)N(Cc3cccnc3)C2c2cccnc2)c1 (centres undefined) | -1 | 5 | 7 | 4.8* | 0 | -5
Cc1ccc(NS(=O)(=O)c2ccc(NC(=O)c3cccs3)cc2)cc1 | 5 | 2 | -65 | 0 | 11 | 8.2*
COc1ccc(NC(=O)c2sc3nc(C)nc(N4CCN(c5ccccn5)CC4)c3c2C)cc1Cl | 10 | 18 | 5 | 2 | 17 | -6
O=C(Nc1nc(-c2cccs2)c(-c2ccccc2)s1)c1ccco1 | 34* | 1 | 1 | 2 | 15 | -5
CC(C)C[C@@H]1COc2cc(Br)ccc2S(=O)(=O)N1Cc1cn(Cc2ccc(Br)cc2)nn1 | . | 3 | 1 | . | . | .
CC(/C=N/n1c(-c2ccncc2)n[nH]c1=S)=C\c1ccco1 | 3 | -3 | 23* | 3 | 2 | 0
CCN1/C(=C/C=C/C=C/C=C/c2sc3ccccc3[n+]2CC)Sc2ccccc21 | 32* | -9 | 13 | 2 | -2 | -2
CC1CC(C)CN(CCCNC(=O)C2CCC(=O)N2C2CCCC2)C1 (centres undefined) | 32* | -5 | 2 | 0 | -9 | -15
c1ccc([C@@H]2CCNC[C@H]2COc2ccc3c(c2)OCO3)cc1 | . | -9 | . | . | . | .
CCOC(=O)SC1=N/C(=C\c2ccc(N(C)C)cc2)C(=O)S1 | 7 | 4 | 4 | 1 | 6 | 1
Cc1c(Cl)cccc1NC(=S)NCc1cccn1C | -6 | 3 | 13 | 0 | -1 | -3
CCN(CCCNC(=O)C1CCC(=O)N1Cc1ccc(F)cc1)c1cccc(C)c1 (centres undefined) | 11 | 0 | 6 | 0 | 6 | 11*
Cc1ccc(C(=O)NC(=S)Nn2cnnc2)cc1 | -5 | 4 | 7 | -1 | -2 | -1
CC(=O)c1sc(Nc2ccccn2)nc1C | 26* | 0 | -1 | 4 | 6 | -7
N#C/C(=C\Nc1ccc2cn[nH]c2c1)c1nc(-c2ccc(Cl)cc2)cs1 | 15 | -11 | -1 | 1 | 29* | -2
Cc1cccc(NC(=S)N=Nc2c(O)[nH]c3ccccc23)c1 | 5 | 8 | 20* | 1 | 6 | -4
